In ChEMBL document CHEMBL2311528, “Synthesis of spirolactone-type diterpenoid derivatives from kaurene-type oridonin with improved antiproliferative effects and their apoptosis-inducing activity in human hepatoma Bel-7402 cells” (Eur J Med Chem, 2013):
Each block holds one molecule with its values, some of them ahead of it.

Columns and labels:
[1] = Antiproliferative activity against human CaEs17 cells assessed as growth inhibition by MTT assay; type: functional, cell-based
In short: (§1)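 Cells treated in triplicate over a range of concentrations at 37 °C in humidified 5% CO2. At 72 h, MTT (5 mg/mL) was added for 4 h, followed by DMSO solubilisation and OD at 490 nm. IC50 is the concentration giving 50% growth inhibition, reported as mean ± S.D. of three independent experiments.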

[2] = tested on: K562; assay: Antiproliferative activity against human K562 cells assessed as growth inhibition by MTT assay; type: functional, cell-based
In short: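 K562 cells in log phase seeded at 5 × 10⁴ cells/mL and treated in triplicate across a 0.39–100 range. Cultures were kept at 37 °C in humidified 5% CO2. At 72 h, MTT (5 mg/mL) was added for 4 h, formazan was dissolved in DMSO, and OD was read at 490 nm. IC50 is the concentration giving 50% growth inhibition, reported as mean ± S.D. of three independent experiments.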

[3] = tested on: Bel-7402; assay: Antiproliferative activity against human Bel7402 cells assessed as growth inhibition by MTT assay; type: functional, cell-based; in short: as §1
[4] = tested on: MGC-803; assay: Antiproliferative activity against human MGC803 cells assessed as growth inhibition by MTT assay; type: functional, cell-based; in short: as §1
[5] = target: Glutathione S-transferase P (Homo sapiens) (UniProt P09211); assay: Inhibition of glutathione S-transferase pi in human Bel7402 cell lysates at 40 uM using CDNB and GSH as substrates by spectrophotometry; settings: Bel-7402
[6] = tested on: Bel-7402; assay: Induction of apoptosis in human Bel7402 cells assessed as early apoptotic cells level at 1 uM incubated for 3 days by Annexin-V and propidium iodide double staining based flow cytometry (reference value: 4.5%); type: functional
[7] = tested on: Bel-7402; assay: Induction of apoptosis in human Bel7402 cells assessed as necrotic cells level at 0.6 uM incubated for 3 days by Annexin-V and propidium iodide double staining based flow cytometry (reference value: 0.5%); type: functional
[8] = tested on: Bel-7402; assay: Potency index, ratio of IC50 for oridonin to IC50 for test compound against human Bel7402 cells; type: functional
[9] = tested on: Bel-7402; assay: Induction of cell cycle arrest in human Bel7402 cells assessed as accumulation at S phase at 1 uM incubated for 48 hrs by propidium iodide staining based flow cytometry (reference value: 31.89%); type: functional
In short: (§2)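 Bel-7402 seeded at 5.0 × 10³ cells/well and grown 24 h at 37 °C. Exponentially growing cells were treated for 48 h, alongside untreated and DMSO-solvent controls. Cells were then centrifuged, fixed overnight in 70% ethanol at 4 °C, and analysed by flow cytometry for phase distribution.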

[10] = tested on: Bel-7402; assay: Induction of apoptosis in human Bel7402 cells assessed as necrotic cells level at 1 uM incubated for 3 days by Annexin-V and propidium iodide double staining based flow cytometry (reference value: 0.5%); type: functional
[11] = Potency index, ratio of IC50 for oridonin to IC50 for test compound against human CaEs17 cells; type: functional
[12] = tested on: Bel-7402; assay: Induction of cell cycle arrest in human Bel7402 cells assessed as accumulation at S phase at 0.8 uM incubated for 48 hrs by propidium iodide staining based flow cytometry (reference value: 31.89%); type: functional; in short: as §2
[13] = tested on: Bel-7402; assay: Induction of apoptosis in human Bel7402 cells assessed as viable cells level at 1 uM incubated for 3 days by Annexin-V and propidium iodide double staining based flow cytometry (reference value: 92.6%); type: functional
[14] = tested on: MGC-803; assay: Potency index, ratio of IC50 for oridonin to IC50 for test compound against human MGC803 cells; type: functional
[15] = tested on: Bel-7402; assay: Induction of apoptosis in human Bel7402 cells assessed as late apoptotic cells level at 0.6 uM incubated for 3 days by Annexin-V and propidium iodide double staining based flow cytometry (reference value: 2.4%); type: functional
[16] = tested on: Bel-7402; assay: Induction of apoptosis in human Bel7402 cells assessed as early apoptotic cells level at 0.8 uM incubated for 3 days by Annexin-V and propidium iodide double staining based flow cytometry (reference value: 4.5%); type: functional
[17] = tested on: Bel-7402; assay: Induction of apoptosis in human Bel7402 cells assessed as late apoptotic cells level at 0.8 uM incubated for 3 days by Annexin-V and propidium iodide double staining based flow cytometry (reference value: 2.4%); type: functional
[18] = tested on: Bel-7402; assay: Induction of apoptosis in human Bel7402 cells assessed as late apoptotic cells level at 1 uM incubated for 3 days by Annexin-V and propidium iodide double staining based flow cytometry (reference value: 2.4%); type: functional
[19] = tested on: Bel-7402; assay: Induction of apoptosis in human Bel7402 cells assessed as viable cells level at 0.6 uM incubated for 3 days by Annexin-V and propidium iodide double staining based flow cytometry (reference value: 92.6%); type: functional
[20] = tested on: Bel-7402; assay: Induction of cell cycle arrest in human Bel7402 cells assessed as accumulation at G2/M phase at 0.6 uM incubated for 48 hrs by propidium iodide staining based flow cytometry (reference value: 4.75%); type: functional; in short: as §2
[21] = tested on: Bel-7402; assay: Induction of cell cycle arrest in human Bel7402 cells assessed as accumulation at G2/M phase at 0.8 uM incubated for 48 hrs by propidium iodide staining based flow cytometry (reference value: 4.75%); type: functional; in short: as §2
[22] = tested on: K562; assay: Potency index, ratio of IC50 for oridonin to IC50 for test compound against human K562 cells; type: functional
[23] = tested on: Bel-7402; assay: Induction of cell cycle arrest in human Bel7402 cells assessed as accumulation at G1 phase at 0.6 uM incubated for 48 hrs by propidium iodide staining based flow cytometry (reference value: 63.86%); type: functional; in short: as §2
[24] = tested on: Bel-7402; assay: Induction of apoptosis in human Bel7402 cells assessed as necrotic cells level at 0.8 uM incubated for 3 days by Annexin-V and propidium iodide double staining based flow cytometry (reference value: 0.5%); type: functional
[25] = tested on: Bel-7402; assay: Induction of cell cycle arrest in human Bel7402 cells assessed as accumulation at G1 phase at 1 uM incubated for 48 hrs by propidium iodide staining based flow cytometry (reference value: 63.86%); type: functional; in short: as §2
[26] = tested on: Bel-7402; assay: Induction of cell cycle arrest in human Bel7402 cells assessed as accumulation at G2/M phase at 1 uM incubated for 48 hrs by propidium iodide staining based flow cytometry (reference value: 4.75%); type: functional; in short: as §2
[27] = tested on: Bel-7402; assay: Induction of cell cycle arrest in human Bel7402 cells assessed as accumulation at G1 phase at 0.8 uM incubated for 48 hrs by propidium iodide staining based flow cytometry (reference value: 63.86%); type: functional; in short: as §2
[28] = tested on: Bel-7402; assay: Induction of cell cycle arrest in human Bel7402 cells assessed as accumulation at S phase at 0.6 uM incubated for 48 hrs by propidium iodide staining based flow cytometry (reference value: 31.89%); type: functional; in short: as §2
[29] = tested on: Bel-7402; assay: Induction of apoptosis in human Bel7402 cells assessed as viable cells level at 0.8 uM incubated for 3 days by Annexin-V and propidium iodide double staining based flow cytometry (reference value: 92.6%); type: functional
[30] = tested on: Bel-7402; assay: Induction of apoptosis in human Bel7402 cells assessed as early apoptotic cells level at 0.6 uM incubated for 3 days by Annexin-V and propidium iodide double staining based flow cytometry (reference value: 4.5%); type: functional

Sequence of Glutathione S-transferase P (Homo sapiens) (P09211 2-210 limits assumed): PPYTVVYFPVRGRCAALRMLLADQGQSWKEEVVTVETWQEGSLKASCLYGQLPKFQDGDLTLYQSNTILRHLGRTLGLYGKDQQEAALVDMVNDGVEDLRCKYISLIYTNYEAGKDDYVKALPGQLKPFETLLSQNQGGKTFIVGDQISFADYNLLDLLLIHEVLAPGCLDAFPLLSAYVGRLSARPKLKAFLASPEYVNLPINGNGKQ

Structure (SMILES): C=C1C(=O)[C@@]23C(=O)OC[C@]4([C@@H](OC(C)=O)CCC(C)(C)[C@H]4C=O)[C@@H]2CC[C@H]1[C@H]3OC(=O)c1ccc(C(F)(F)F)cc1
IC50 [1]: 9160 nM
IC50 [2]: 3150 nM
IC50 [3]: 5090 nM
IC50 [4]: 5540 nM

Structure (SMILES): CC(=O)O[C@H]1C(=O)[C@@]2(C)[C@H]([C@H](OC(=O)c3ccccc3)[C@]3(O)C[C@H](OC(=O)[C@H](O)[C@@H](NC(=O)c4ccccc4)c4ccccc4)C(C)=C1C3(C)C)[C@]1(OC(C)=O)CO[C@@H]1C[C@@H]2O [PACLITAXEL]
IC50 [1]: 430 nM

Structure (SMILES): C=C1C(=O)[C@@]23C(=O)OC[C@]4([C@@H](OC(C)=O)CCC(C)(C)[C@H]4C=O)[C@@H]2CC[C@H]1[C@H]3OC(=O)CCCC
IC50 [1]: 2850 nM
IC50 [2]: 1560 nM
IC50 [3]: 3640 nM
IC50 [4]: 2490 nM

Structure (SMILES): C=C1C(=O)[C@@]23C(=O)OC[C@]4([C@@H](OC(C)=O)CCC(C)(C)[C@H]4C=O)[C@@H]2CC[C@H]1[C@H]3OC(=O)c1ccc(Cl)cc1
IC50 [1]: 1250 nM
IC50 [2]: 870 nM
IC50 [3]: 1510 nM
IC50 [4]: 1730 nM

Structure (SMILES): C=C1C(=O)[C@@]23C(=O)OC[C@]4([C@@H](OC(C)=O)CCC(C)(C)[C@H]4C=O)[C@@H]2CC[C@H]1[C@H]3OC(=O)c1ccc([N+](=O)[O-])cc1
IC50 [1]: 1600 nM
IC50 [2]: 1140 nM
IC50 [3]: 1740 nM
IC50 [4]: 1980 nM

Structure (SMILES): C=C1C(=O)[C@@]23C(=O)OC[C@]4([C@@H](OC(C)=O)CCC(C)(C)[C@H]4C=O)[C@@H]2CC[C@H]1[C@H]3OC(=O)c1ccc(OC)cc1
IC50 [1]: 1960 nM
IC50 [2]: 1920 nM
IC50 [3]: 2470 nM
IC50 [4]: 2530 nM

The next lines start with results.

inhibition [5]: 7.08%
IC50 [2]: 1740 nM
IC50 [3]: 3960 nM
IC50 [4]: 3470 nM
Structure (SMILES): C=C1C(=O)[C@@]23C(=O)OC[C@]4([C@@H](OC(C)=O)CCC(C)(C)[C@H]4C=O)[C@@H]2CC[C@H]1[C@H]3OC(C)=O
IC50 [1]: 2800 nM

inhibition [5]: 0%
IC50 [2]: 390 nM
IC50 [3]: 1390 nM
IC50 [4]: 1280 nM
Structure (SMILES): C=C1C(=O)[C@@]23C(=O)OC[C@]4([C@@H](OC(C)=O)CCC(C)(C)[C@H]4C=O)[C@@H]2CC[C@H]1[C@H]3OC(=O)c1ccccc1Cl
Activity [6]: 21%
IC50 [1]: 600 nM
Activity [7]: 0.1%
Ratio IC50 [8]: 5
Activity [9]: 0%
Activity [10]: 0.6%
Ratio IC50 [11]: 18
Activity [12]: 5.28%
Activity [13]: 66%
Ratio IC50 [14]: 4
Activity [15]: 3.8%
Activity [16]: 9.6%
Activity [17]: 9.3%
Activity [18]: 12.4%
Activity [19]: 87.2%
Activity [20]: 23.2%
Activity [21]: 53.3%
Ratio IC50 [22]: 12
Activity [23]: 56.07%
Activity [24]: 0.3%
Activity [25]: 7.84%
Activity [26]: 92.16%
Activity [27]: 41.69%
Activity [28]: 20.73%
Activity [29]: 80.9%
Activity [30]: 8.8%

IC50 [2]: 1500 nM
IC50 [3]: 3780 nM
IC50 [4]: 3220 nM
Structure (SMILES): C=C1C(=O)[C@@]23C(=O)OC[C@]4([C@@H](OC(C)=O)CCC(C)(C)[C@H]4C=O)[C@@H]2CC[C@H]1[C@H]3OC(=O)CC
IC50 [1]: 2770 nM

IC50 [2]: 1400 nM
IC50 [3]: 3050 nM
IC50 [4]: 2180 nM
Structure (SMILES): C=C1C(=O)[C@@]23C(=O)OC[C@]4([C@@H](OC(C)=O)CCC(C)(C)[C@H]4C=O)[C@@H]2CC[C@H]1[C@H]3OC(=O)c1ccccc1
IC50 [1]: 1990 nM

IC50 [2]: 1310 nM
IC50 [3]: 2090 nM
IC50 [4]: 1900 nM
Structure (SMILES): C=C1C(=O)[C@@]23C(=O)OC[C@]4([C@@H](OC(C)=O)CCC(C)(C)[C@H]4C=O)[C@@H]2CC[C@H]1[C@H]3OC(=O)c1ccc(C)cc1
IC50 [1]: 1830 nM
